Compound activity (PubChem)
Sampled rows, rich in hits. Any-hit rate of the full collection: about 2.6%.
OXTR potentiator: human OXTR potentiators, primary screen, fluorescence, CHO-OTR cells, Fluo-8 calcium; Fluo-8 calcium fluorescence, potentiator mode; 0% = oxytocin EC15, 100% = EC100; 320,000 tested, 0.061% active; Oxytocin receptor (Homo sapiens), P30559; activation, % at 3 µM;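 active = activation above that plate's cutoff, the mean activation of tested compounds plus 3 SD, cut at about 6.6% in these data, passing the limit was not always enough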
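test system = CHO-OTR cells, human receptor | compound = single-point 3.0 µM | schedule = 6 min compound pre-incubation at room temperature, 100 s kinetic read | signal = Fluo-8 no-wash calcium dye fluorescence, excitation 470-495 nm, emission 515-575 nm | repeats = single well per compound, singlicate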
CHO parental Ca: ATP-evoked calcium signal inhibitors, parental CHO, primary screen, counter-screen for OX1R antagonist project, cell-based, fluorescence, Fluo-8 calcium dye | parental CHO-K1, ATP-induced calcium, Fluo-8 fluorescence | inhibition, % at 5.6 µM | 330,000 tested, 0.63% active;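 active = inhibition above that plate's mean sample inhibition plus 3 SD, cut at about 26% in these data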
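Assay system: parental CHO cells; Read-out basis: percent inhibition of ATP-evoked calcium rise, normalized to controls; Benchmarks: ATP and no-ATP DMSO wells; Compound dosing: single nominal dose of 5.6 µM per compound; Signal: Fluo-8 calcium dye fluorescence; Also added: ATP as calcium-mobilizing challenge; Repeats: singlicate.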
OX1R antag-1: antagonists of human orexin 1 receptor (OX1R); Orexin/Hypocretin receptor type 1 (Homo sapiens), O43613; OX1R-expressing cells, FRET antagonist read-out; inhibition, % at 6.6 µM; 330,000 tested, 1.8% active; AID 485270, 2010; in the data active = inhibition mostly above about 38%, no sharp cut-off; inactive = mostly below about 40%
OX1R antag-2: OX1R (HCRTR1) antagonists, primary screen, fluorescence, CHO/OX1R cells, Fluo-8 calcium, orexin A; Orexin/Hypocretin receptor type 1 (Homo sapiens), O43613; Fluo-8 calcium fluorescence; inhibition, % at 5 µM; 330,000 tested, 0.43% active;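 active = inhibition above its plate's threshold, mean inhibition of all tested compounds on the plate plus 3 SD, cut at about 37% in these data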
OXTR ag: human OXTR agonists, primary screen, fluorescence, CHO-OTR cells, Fluo-8 calcium. Oxytocin receptor (Homo sapiens), P30559. AID 2435, 2010. activation, % at 3 µM. 320,000 tested, 0.32% active. Fluo-8 calcium fluorescence; normalized: DMSO 0%, oxytocin 100%;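 active = activation above the mean of all tested compounds plus 3 SD, cutoff set per screening run, cut at about 20% in these data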;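 note: peak over basal fluorescence ratio from a 100 s FLIPR kinetic read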
V1R ag counter: agonists of human V1a receptor, primary screen, counter-screen for OXTR agonist project, fluorescence, CHO-V1R cells; Fluo-8 calcium fluorescence, agonist mode; 0% DMSO, 100% 3 nM vasopressin; activation, % at 3 µM; 320,000 tested, 0.25% active;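 active = activation above the mean activation of all tested compounds plus 3 SD, per screening run, cut at about 20% in these data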;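 note: signal is peak over basal fluorescence ratio across a 100 second FLIPR read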
Target sequence (P37288 whole entry, looked up): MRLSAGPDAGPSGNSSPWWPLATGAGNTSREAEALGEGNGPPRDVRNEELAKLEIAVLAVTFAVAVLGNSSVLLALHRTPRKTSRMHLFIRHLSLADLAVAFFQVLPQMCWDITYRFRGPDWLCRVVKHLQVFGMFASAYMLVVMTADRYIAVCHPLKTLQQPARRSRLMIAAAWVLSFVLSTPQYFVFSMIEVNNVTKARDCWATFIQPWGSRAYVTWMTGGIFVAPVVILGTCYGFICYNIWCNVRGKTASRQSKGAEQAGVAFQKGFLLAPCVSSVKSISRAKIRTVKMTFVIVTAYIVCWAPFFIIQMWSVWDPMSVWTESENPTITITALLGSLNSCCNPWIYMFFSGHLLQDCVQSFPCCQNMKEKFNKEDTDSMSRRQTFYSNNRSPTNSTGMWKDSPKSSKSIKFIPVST
Large screens that a line does not name were inactive.

CCCOc1ccc2ccccc2c1/C=C1\SC(=O)NC1=O	none
CCOC(=O)N1CCC(N2CCN(S(=O)(=O)c3ccc([N+](=O)[O-])cc3)CC2)CC1	OX1R antag-1 54
c1cc(-c2cc3cc4c(cc3cn2)OCO4)cs1	OX1R antag-1 70
Nc1ncnc2c1ncn2[C@@H]1O[C@H](CNCc2ccc(-n3cccn3)cc2)[C@@H](O)[C@H]1O	none
CCCN(CCC)C(=O)c1cc(S(=O)(=O)N2CCCCC2)c[nH]1	none
CC1=CCC(/C=N\Nc2nnc3c(n2)[nH]c2ccccc23)CC1 (centres undefined)	OX1R antag-1 55
CC1(C)Cc2cccc(OCC(=O)OCc3nnc(-c4ccccc4)o3)c2O1	none
CC(C)C(NS(=O)(=O)c1cccc2nsnc12)C(=O)NC1CCCCC1C (centres undefined)	OX1R antag-1 45.7
CC(=O)Nc1ccc(S(=O)(=O)NCC(=O)NC(C)c2ccc(S(N)(=O)=O)cc2)cc1 (centres undefined)	none
C=CCN(Cc1cccs1)C(=O)COc1ccc2c(c1)OCO2	none
CCN(C(=O)CCS(=O)(=O)c1cccc2nonc12)c1ccc(C)c(C)c1	none
O=C(Nc1ncc([N+](=O)[O-])s1)c1ccco1	none
Cc1ccc(S(=O)(=O)N2CCCC2C(=O)OCc2nc3ccccc3s2)cc1 (centres undefined)	CHO parental Ca 58.7
CC1Sc2ccc(S(=O)(=O)N3CCC(C(=O)Nc4ccc(Cl)cc4)CC3)cc2NC1=O (centres undefined)	CHO parental Ca 54
CC(C)=CCC/C(C)=C/CNC(=O)C[C@H]1C[C@H](C(=O)N2CCOCC2)[C@@]2(C)c3[nH]c4cc(CCC(=O)N(C)C)ccc4c3CCN2C1=O	none (no result: OXTR potentiator, OXTR ag, V1R ag counter)
CN(C)CCCNCC(=O)NN(c1ccccc1)c1ccccc1	none
COc1ccccc1CNC(=O)CSc1nc(-c2ccccc2)cn1N	OX1R antag-1 73.1
O=C(c1ccc(S(=O)(=O)Nc2ccccc2)cc1)N1CCCC(C(F)(F)F)C1 (centres undefined)	OXTR ag 36, V1R ag counter 43
Cc1ccc2n(n1)c(=O)c(Cc1ccccc1)c([O-])[n+]2-c1ccccc1	OX1R antag-1 48
O=C(CSc1nc2ccccc2c(=O)n1-c1ccccc1)N1CCc2ccccc2C1	OX1R antag-1 55
Cc1ccc(C)c(N=Nc2ccc(O)c3ncccc23)c1	CHO parental Ca 37.3
CN(C(=O)c1cccnc1)c1nc(-c2ccccc2)cs1	CHO parental Ca 51.2
Cc1cc(C)c(S(=O)(=O)N2CCN(C(=O)c3cc4ccccc4oc3=O)CC2)c(C)c1	none
Cc1ccc(Nc2nc(CSc3nnc(-c4ccccc4)n3C)cs2)cc1	none
COc1ccc(NC(=O)c2ccccc2F)cc1Cl	none
COc1ccc2cc3cc(C(=O)N4CCCCCC4)oc3nc2c1	OX1R antag-1 57
O=S(=O)(c1ccccc1Br)N(CC(O)COCc1ccccc1)C1CC1 (centres undefined)	none (no result: OXTR potentiator, OXTR ag, V1R ag counter)
CCCC[n+]1ccn(C2=C([O-])c3ccccc3C(=O)/C2=N\S(=O)(=O)c2ccc(Cl)cc2)c1	OX1R antag-1 46.8
O=C(COC(=O)c1cc([N+](=O)[O-])ccc1N1CCOCC1)Nc1c(Cl)cccc1Cl	OX1R antag-1 54
CCOCCCNC(=O)/C(C#N)=C/c1ccc(Cl)c([N+](=O)[O-])c1	none
CC(=O)Nc1ccc(O)c(-c2nc3ccccc3s2)c1	none
COCCC1CCCCN1C(=O)c1cc(COc2ccc(-n3cncn3)cc2)on1 (centres undefined)	CHO parental Ca 53.0
CCn1cc(SCC(=O)N2CCc3ccccc32)c2ccccc21	CHO parental Ca 32.2, OX1R antag-1 36.1
O=C(COC(=O)c1cccc([N+](=O)[O-])c1)c1ccc(OCc2ccccc2)cc1	CHO parental Ca 53, OX1R antag-2 53
O=C(O)c1ccccc1NC(=O)C(c1ccccc1)c1ccccc1	none
Cc1ccc(CNC(=O)c2ccc(NC(=O)CCS(=O)(=O)c3cccs3)cc2)cc1	CHO parental Ca 98.5
CC(=O)N(C)C1=C(N2CCOCC2)C(=O)c2ccccc2C1=O	OX1R antag-1 73
Cc1cc2nc(C3CCCN(C(=O)NCc4ccccc4)C3)[nH]c2cc1C (centres undefined)	OX1R antag-1 61
COc1cccc(CNC(=O)CCS(=O)(=O)c2cccc3nsnc23)c1	none
COc1ccc(CCOC(=O)c2ccc(N)c([N+](=O)[O-])c2)cc1	CHO parental Ca 47
CC(C)(C)C(=O)COC(=O)c1ccc(N)c([N+](=O)[O-])c1	none
